Data: ChEMBL document CHEMBL1137654, “Activity of an antimicrobial peptide mimetic against planktonic and biofilm cultures of oral pathogens” (2007)
Converted amounts (≈) assume the structure as drawn. The source made the active and inactive calls. The rule behind the calls is not given here.

Columns and labels:
Streptococcus mutans [1] = test: Antibacterial activity against Streptococcus mutans ATCC 33402 biofilms assessed as log reduction of viable bacteria at 500 ug/ml; assay type: functional, organism-based
Procedure, shortened: (§1)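 1 × 10⁵ CFU grown 2 days in BHI + 1% sucrose, then compound added for 24 h. Biofilms washed with PBS, disrupted by sonication (30 s) in 2 ml PBS, serially diluted and plated on mitis agar for viable counts.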

RAW264.7 [2] = test: Inhibition of Pseudomonas aeruginosa LPS-induced TNFalpha production in mouse RAW264.7 cells at 7 nM after 6 hrs by ELISA; assay type: functional, cell-based
Procedure, shortened: (§2)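 RAW 264.7 macrophages plated overnight at 1 × 10⁶ cells/well, then stimulated with 100 ng/ml LPS together with test agent for 6 h at 37°C. TNF-α in the medium measured by mouse TNF-α ELISA. Triplicate; SE; t test.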

Nucleic Acid [3] = test: Binding affinity to double stranded DNA retardation of oligonucleotide movement by agarose gel electrophoresis; assay type: nucleic-acid assay
Nucleic Acid [4] = test: Binding affinity to single stranded AT-rich oligonucleotide assessed as retardation of oligonucleotide movement by agarose gel electrophoresis; assay type: nucleic-acid assay
Streptococcus mutans [5] = test: Antibacterial activity against Streptococcus mutans ATCC 33402 in presence of 30 nM single stranded DNA; assay type: functional, organism-based
Streptococcus mutans [6] = test: Antibacterial activity against Streptococcus mutans ATCC 33402 after 18 to 24 hrs; assay type: functional
Procedure, shortened: (§3)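 Exponential-phase overnight culture in the organism's growth medium, adjusted to 4.5 × 10⁵ CFU/ml and added to serial compound dilutions in 96-well plates; 37°C for 18 to 24 h in a humidified container. MIC = lowest concentration preventing visible turbidity. Triplicate.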

Streptococcus mutans [7] = test: Antibacterial activity against Streptococcus mutans isolate N32 after 18 to 24 hrs; assay type: functional; procedure, shortened: as §3
Streptococcus mutans [8] = test: Antibacterial activity against Streptococcus mutans isolate N43 after 18 to 24 hrs; assay type: functional; procedure, shortened: as §3
Staphylococcus aureus [9] = test: Antibacterial activity against Staphylococcus aureus ATCC 27660 after 18 to 24 hrs; assay type: functional; procedure, shortened: as §3
Porphyromonas gingivalis [10] = test: Antibacterial activity against Porphyromonas gingivalis ATCC 53978 after 18 to 24 hrs; assay type: functional
Procedure, shortened: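 P. gingivalis maintained in cooked meat medium with glucose, hemin and vitamin K at 37°C, anaerobic. MIC run in both cooked meat medium and TSB: 4.5 × 10⁵ CFU/ml with serial dilutions, 18 to 24 h, lowest concentration without visible turbidity. Triplicate.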

[11] = system: Aggregatibacter actinomycetemcomitans; test: Antibacterial activity against Actinobacillus actinomycetemcommitans CU1000 after 18 to 24 hrs; assay type: functional; procedure, shortened: as §3
Actinomyces viscosus [12] = test: Antibacterial activity against Actinomyces viscosus after 18 to 24 hrs; assay type: functional; procedure, shortened: as §3
Streptococcus mutans [13] = test: Antibacterial activity against Streptococcus mutans ATCC 33402 after 24 to 48 hrs; assay type: functional
Procedure, shortened: (§4)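 MBC: wells at the MIC plus one dilution above and below plated on agar; after 24 to 48 h growth, MBC = lowest concentration giving no visible growth on the agar surface.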

Streptococcus mutans [14] = test: Antibacterial activity against Streptococcus mutans isolate N32 after 24 to 48 hrs; assay type: functional; procedure, shortened: as §4
Streptococcus mutans [15] = test: Antibacterial activity against Streptococcus mutans isolate N43 after 24 to 48 hrs; assay type: functional; procedure, shortened: as §4
Staphylococcus aureus [16] = test: Antibacterial activity against Staphylococcus aureus ATCC 27660 after 24 to 48 hrs; assay type: functional; procedure, shortened: as §4
Porphyromonas gingivalis [17] = test: Antibacterial activity against Porphyromonas gingivalis ATCC 53978 after 24 to 48 hrs; assay type: functional
Procedure, shortened: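 P. gingivalis MBC, anaerobic, from MIC plates run in cooked meat medium and TSB: the MIC well and one dilution above and below plated; lowest concentration with no visible agar growth after 24 to 48 h.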

[18] = system: Aggregatibacter actinomycetemcomitans; test: Antibacterial activity against Actinobacillus actinomycetemcommitans CU1000 after 24 to 48 hrs; assay type: functional; procedure, shortened: as §4
Actinomyces viscosus [19] = test: Antibacterial activity against Actinomyces viscosus after 24 to 48 hrs; assay type: functional; procedure, shortened: as §4
Streptococcus mutans [20] = test: Antibacterial activity against Streptococcus mutans ATCC 33402 assessed as log cell killing at 10 times MIC within 1 minute by time kill study; assay type: functional
Streptococcus mutans [21] = test: Antibacterial activity against Streptococcus mutans ATCC 33402 assessed as log cell killing at MIC after 1 hr by time kill study; assay type: functional, organism-based
Candida albicans [22] = test: Antifungal activity against Candida albicans ATCC 90028 after 24 hrs by broth microdilution assay; assay type: functional; conditions: ATCC 90028, 24 h
Procedure, shortened: (§5)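 CLSI M27-A2 broth microdilution. Colonies from 24-h YPD agar culture suspended in 0.85% saline, set to 0.5 McFarland (OD 530 nm). Final inoculum 0.5–2.5 × 10³ CFU/ml in RPMI 1640 + 0.165 M MOPS pH 7.0. DMSO stock diluted to final 0.016–16 μg/ml. 35°C, visual read at 24 h against the drug-free well. Duplicate.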

Candida albicans [23] = test: Antifungal activity against Candida albicans 44 after 24 hrs by broth microdilution assay; assay type: functional; conditions: Candida albicans, 44, 24 h; procedure, shortened: as §5
Candida albicans [24] = test: Antifungal activity against Candida albicans M70 after 24 hrs by broth microdilution assay; assay type: functional; conditions: M70, 24 h; procedure, shortened: as §5
Candida dubliniensis = test: Antifungal activity against Candida dubliniensis NCPF3949 after 24 hrs by broth microdilution assay; assay type: functional; conditions: NCPF3949, 24 h; procedure, shortened: as §5
Nakaseomyces glabratus = test: Antifungal activity against Candida glabrata ATCC 90030 after 24 hrs by broth microdilution assay; assay type: functional; conditions: ATCC 90030, 24 h; procedure, shortened: as §5
Pichia kudriavzevii = test: Antifungal activity against Candida krusei ATCC 6258 after 24 hrs by broth microdilution assay; assay type: functional; conditions: ATCC 6258, 24 h; procedure, shortened: as §5
Candida parapsilosis = test: Antifungal activity against Candida parapsilosis ATCC 22019 after 24 hrs by broth microdilution assay; assay type: functional; conditions: Lodderomyces parapsilosis, ATCC 22019, 24 h; procedure, shortened: as §5
Candida tropicalis = test: Antifungal activity against Candida tropicalis ATCC 750 after 24 hrs by broth microdilution assay; assay type: functional; conditions: ATCC 750, 24 h; procedure, shortened: as §5
Streptococcus mutans [25] = test: Antibacterial activity against Streptococcus mutans ATCC 33402 assessed as inhibition of biofilm formation at >1 ug/ml in presence of 1% sucrose by crystal violet staining; assay type: functional, organism-based
Streptococcus mutans [26] = test: Antibacterial activity against Streptococcus mutans ATCC 33402 biofilms assessed as inhibition of adherent biomass growth at >2.5 ug/ml in presence of 1% sucrose by crystal violet staining; assay type: functional, organism-based
Procedure, shortened: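 1 × 10⁵ CFU seeded in 96-well plates in BHI + 1% sucrose to form a biofilm, then exposed to increasing concentrations. After PBS washes to remove planktonic cells, methanol fixation and crystal violet staining, absorbance read at 595 nm. Reported as change from day-2 cultures before compound addition. Triplicate; SD.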

Streptococcus mutans [27] = test: Antibacterial activity against Streptococcus mutans ATCC 33402 biofilms assessed as log reduction of viable bacteria at 50 ug/ml; assay type: functional; procedure, shortened: as §1
Streptococcus mutans [28] = test: Antibacterial activity against Streptococcus mutans ATCC 33402 biofilms assessed as bacterial dead cells at 50 ug/ml after 24 hrs by fluorescence confocal microscopy; assay type: functional, organism-based
Procedure, shortened: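 2-day sucrose biofilms treated 24 h with 0 or 50 μg/ml, washed three times with PBS, stained 15 min in the dark with LIVE/DEAD dye diluted 1:1,000, washed once. Imaged by confocal laser scanning microscopy at 488 and 543 nm, side and top views.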

Streptococcus mutans [29] = test: Antibacterial activity against Streptococcus mutans ATCC 33402 in presence of 10% human saliva; assay type: functional
Streptococcus mutans [30] = test: Antibacterial activity against Streptococcus mutans ATCC 33402 in presence of 25% human saliva; assay type: functional
Streptococcus mutans [31] = test: Antibacterial activity against Streptococcus mutans ATCC 33402 in presence of 50% human saliva; assay type: functional
RAW264.7 [32] = test: Inhibition of Pseudomonas aeruginosa LPS-induced TNFalpha production in mouse RAW264.7 cells at 9.5 nM after 6 hrs by ELISA; assay type: functional, cell-based; procedure, shortened: as §2
Nucleic Acid [33] = test: Binding affinity to single stranded GC-rich oligonucleotide assessed as retardation of oligonucleotide movement by agarose gel electrophoresis; assay type: nucleic-acid assay

Question: With `CN(C)[C@@H]1C(O)=C(C(N)=O)C(=O)[C@@]2(O)C(O)=C3C(=O)c4c(O)cccc4[C@@](C)(O)[C@H]3C[C@@H]12` as the compound, how does the Activity (Streptococcus mutans [1]) read?
Answer: Active

Question: With POLYMYXIN B as the compound, how does the Activity (RAW264.7 [2]) read?
Answer: Active

Question: `NCCc1cc(Br)cc(C#Cc2cccc(C#Cc3cc(Br)cc(CCN)c3)c2)c1` was tested. Which Activity (Nucleic Acid [3]) did it give?
Answer: Active

Question: What about the Activity (Nucleic Acid [4]) of the same compound?
Answer: Active

Question: What about the Activity (Streptococcus mutans [5]) of the same compound?
Answer: Active

Question: And the MIC (Streptococcus mutans [6])?
Answer: 0.5 mg/L (≈ 0.957 µM)

Question: And the MIC (Streptococcus mutans [7])?
Answer: 0.5 mg/L (≈ 0.957 µM)

Question: And the MIC (Streptococcus mutans [8])?
Answer: 0.5 mg/L (≈ 0.957 µM)

Question: And the MIC (Staphylococcus aureus [9])?
Answer: 0.25 mg/L (≈ 0.479 µM)

Question: And the MIC (Porphyromonas gingivalis [10])?
Answer: 2.5 mg/L (≈ 4.79 µM)

Question: And the MIC [11]?
Answer: 0.4 mg/L (≈ 0.766 µM)

Question: And the MIC (Actinomyces viscosus [12])?
Answer: 0.8 mg/L (≈ 1.53 µM)

Question: And the MBC (Streptococcus mutans [13])?
Answer: 1.25 mg/L (≈ 2.39 µM)

Question: And the MBC (Streptococcus mutans [14])?
Answer: 1.25 mg/L (≈ 2.39 µM)

Question: What about the MBC (Streptococcus mutans [15]) of the same compound?
Answer: 1.25 mg/L (≈ 2.39 µM)

Question: And the MBC (Staphylococcus aureus [16])?
Answer: 0.8 mg/L (≈ 1.53 µM)

Question: What about the MBC (Porphyromonas gingivalis [17]) of the same compound?
Answer: 2.5 mg/L (≈ 4.79 µM)

Question: And the MBC [18]?
Answer: 1.5 mg/L (≈ 2.87 µM)

Question: What about the MBC (Actinomyces viscosus [19]) of the same compound?
Answer: 1.5 mg/L (≈ 2.87 µM)

Question: And the Activity (Streptococcus mutans [20])?
Answer: >2

Question: And the Activity (Streptococcus mutans [21])?
Answer: Active

Question: What about the MFC (Candida albicans [22]) of the same compound?
Answer: 2 mg/L (≈ 3.83 µM)

Question: What about the MIC (Candida albicans [22]) of the same compound?
Answer: 1 mg/L (≈ 1.91 µM)

Question: And the MFC (Candida albicans [23])?
Answer: 1 mg/L (≈ 1.91 µM)

Question: And the MIC (Candida albicans [23])?
Answer: 0.5 mg/L (≈ 0.957 µM)

Question: And the MFC (Candida albicans [24])?
Answer: 1 mg/L (≈ 1.91 µM)

Question: And the MIC (Candida albicans [24])?
Answer: 0.5 mg/L (≈ 0.957 µM)

Question: And the MFC (Candida dubliniensis)?
Answer: 2 mg/L (≈ 3.83 µM)

Question: What about the MIC (Candida dubliniensis) of the same compound?
Answer: 1 mg/L (≈ 1.91 µM)

Question: And the MFC (Nakaseomyces glabratus)?
Answer: 2 mg/L (≈ 3.83 µM)

Question: What about the MIC (Nakaseomyces glabratus) of the same compound?
Answer: 1 mg/L (≈ 1.91 µM)

Question: What about the MFC (Pichia kudriavzevii) of the same compound?
Answer: 2 mg/L (≈ 3.83 µM)

Question: And the MIC (Pichia kudriavzevii)?
Answer: 1 mg/L (≈ 1.91 µM)

Question: What about the MFC (Candida parapsilosis) of the same compound?
Answer: 2 mg/L (≈ 3.83 µM)

Question: What about the MIC (Candida parapsilosis) of the same compound?
Answer: 1 mg/L (≈ 1.91 µM)

Question: And the MFC (Candida tropicalis)?
Answer: 2 mg/L (≈ 3.83 µM)

Question: And the MIC (Candida tropicalis)?
Answer: 1 mg/L (≈ 1.91 µM)

Question: And the Activity (Streptococcus mutans [25])?
Answer: Active

Question: And the Activity (Streptococcus mutans [26])?
Answer: Active

Question: And the Activity (Streptococcus mutans [27])?
Answer: 3

Question: What about the Activity (Streptococcus mutans [28]) of the same compound?
Answer: Active

Question: And the MIC (Streptococcus mutans [29])?
Answer: 1 mg/L

Question: And the MIC (Streptococcus mutans [30])?
Answer: 1 mg/L

Question: And the MIC (Streptococcus mutans [31])?
Answer: 0.5 mg/L

Question: What about the Activity (RAW264.7 [32]) of the same compound?
Answer: Active

Question: And the Activity (Nucleic Acid [33])?
Answer: Active
